# Activity calls are given as the source filed them. No cut-off for these calls is given here.
# Legend:
# [1] = test system: Rattus norvegicus; experiment: In vivo efficacy evaluated for ability to antagonize metrazole induced clonic convulsions in rat after ip injection; type: functional
# [2] = target: T1, GABA-A receptor; alpha-1/beta-2/gamma-2 (Homo sapiens) (UniProt P14867+P47870+P18507); experiment: (§1) In vitro GABA-mediated chloride current in A293 cells expressing GABA-A benzodiazepine receptor alpha-1-beta-2-gamma-2 subunits at 5 uM; type: functional, cell-based; settings: HEK293
# [3] = test system: Rattus norvegicus; experiment: Total plasma clearance was determined for the compound after iv dose of 4.74 mg/kg in rats; type: ADME, organism-based; parameters: dose 4.74 mg/kg, route intravenous; settings: in vivo
# [4] = organism: Mus musculus; experiment: Ability to antagonize the muscle relaxation effect in mice caused by a benzodiazepine full agonist, triazolam.; type: functional
# Summary of the method: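 Muscle relaxation induced by triazolam; test compound and triazolam given separately, traction scored 30 min after dosing; ED50 for blocking the relaxant effect.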
# [5] = test system: Rattus norvegicus; experiment: Mean number of shocks produced by the compound in rats at a dose of 0 mg/kg was determined by vogel's punished licking assay; type: functional
# Summary of the method: (§2)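 Vogel punished licking test in rats; number of shocks accepted recorded per dose group (n 6–10); each dose compared with the 0 mg/kg group of the same experiment by Wilcoxon rank sum test.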
# [6] = test system: Rattus norvegicus; experiment: Geller-cook activity was determined using wilcoxon signed rank test on non punished schedule at dose 3 mg/kg.; type: functional
# Summary of the method: (§3)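 Geller–Cook conflict schedule with punished and nonpunished response rates recorded per treatment; 6 animals per dose, controls 12–17; each dose compared to its own control by Wilcoxon signed rank test, p < 0.05.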
# [7] = target: T2, GABA-A receptor; anion channel (Rattus norvegicus) (UniProt O09028+P15431+P18506+P18508+P19969+P20236+P23574+P23576+P28471+P28473+P30191+P62813+P63079+P63138+Q91ZM7+Q9ES14); experiment: Shift in [35S]TBPS binding to GABA-A Benzodiazepine receptor of rat brain membrane
# [8] = target: GABA A receptor alpha-3/beta-2/gamma-2 (Homo sapiens) (UniProt P47870+P18507+P34903); experiment: In vitro GABA-mediated chloride current in A293 cells expressing GABA-A benzodiazepine receptor alpha-3-beta-2-gamma-2 subunits at 5 uM; type: functional, cell-based; settings: HEK293
# [9] = target: T1, GABA-A receptor; alpha-1/beta-2/gamma-2 (Homo sapiens); experiment: as §1; type: functional, cell-based; settings: HEK293; remark: listed apart in the source
# [10] = test system: Rattus norvegicus; experiment: Area under curve was determined for the compound after iv dose of 4.74 mg/kg in rats; type: ADME, organism-based; parameters: dose 4.74 mg/kg, route intravenous; settings: in vivo
# [11] = test system: Rattus norvegicus; experiment: Mean number of shocks in vogel''s punished licking assay in rats by 3 mg/kg Diazepam; type: functional; summary of the method: as §2
# [12] = test system: Rattus norvegicus; experiment: Mean number of shocks produced by the compound in rats at a dose of 10 mg/kg was determined by vogel's punished licking assay; type: functional; summary of the method: as §2
# [13] = test system: Rattus norvegicus; experiment: Mean number of shocks produced by the compound in rats at a dose of 1 mg/kg was determined by vogel's punished licking assay; type: functional; summary of the method: as §2
# [14] = test system: Rattus norvegicus; experiment: Geller-cook activity was determined using wilcoxon signed rank test on non punished schedule at dose 0.3 mg/kg.; type: functional; summary of the method: as §3
# [15] = target: T2, GABA-A receptor; anion channel (Rattus norvegicus); experiment: (§4) Displacement of [3H]flunitrazepam from GABA-A benzodiazepine receptor of rat cortical membranes; type: cell membranes; parameters: concentration or dose not given beside the values; settings: Membrane, concentration not given here
# Summary of the method: (§5)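 Rat membranes incubated 60 min at 4 °C with [3H]flunitrazepam, 50 µg membrane protein and graded test drug in 200 µL containing NaCl, 10 mM Hepes/Tris pH 7.4 and 1 mM MgCl2; bound ligand separated by rapid filtration on GF/B; mean affinity, SE ≤10% of mean.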
# [16] = test system: Rattus norvegicus; experiment: Mean number of shocks produced by the compound in rats at a dose of 0.3 mg/kg was determined by vogel's punished licking assay; type: functional; summary of the method: as §2
# [17] = test system: Rattus norvegicus; experiment: Geller-cook activity was determined using wilcoxon signed rank test on punished schedule at dose 3 mg/kg.; type: functional; summary of the method: as §3
# [18] = test system: Mus musculus; experiment: In vivo efficacy is evaluated by percent control of cerebellar GMP levels in (drug+stress) treated mice/mice under stress; type: functional; parameters: concentration or dose not given beside the values
# Summary of the method: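 Male CF-1 mice given drug orally in vehicle 122 before electric footshock stress, controls given vehicle (1 mL/100 g); killed 30 min after treatment; cerebellum homogenized in 1% perchloric acid, iced 30 min, boiled 5 min, spun 17000g 20 min; supernatant cGMP by radioimmunoassay, expressed as % of stress control.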
# [19] = test system: Rattus norvegicus; experiment: Mean number of shocks produced by the compound in rats at a dose of 3 mg/kg was determined by vogel's punished licking assay; type: functional; summary of the method: as §2
# [20] = Half-life after iv dose of 4.74 mg/kg in rats; type: ADME, organism-based; parameters: dose 4.74 mg/kg, route intravenous; settings: rat, in vivo
# [21] = test system: Rattus norvegicus; experiment: Geller-cook activity was determined using wilcoxon signed rank test on punished schedule at dose 0.3 mg/kg.; type: functional; summary of the method: as §3
# [22] = test system: Mus musculus; experiment: In vivo acute electroshock physical dependence activity in mice; Not active.; type: functional, organism-based
# [23] = target: GABA-A receptor; anion channel; experiment: as §4; type: cell membranes, Membrane; summary of the method: as §5
# [24] = test system: Rattus norvegicus; experiment: Geller-cook activity was determined using wilcoxon signed rank test on non punished schedule at dose 1 mg/kg.; type: functional; summary of the method: as §3
# [25] = test system: Rattus norvegicus; experiment: Geller-cook activity was determined using wilcoxon signed rank test on punished schedule at dose 1 mg/kg.; type: functional; summary of the method: as §3
# [26] = Total plasma clearance was determined for the compound after iv dose of 4.97 mg/kg in rats; type: ADME, organism-based; parameters: dose 4.97 mg/kg, route intravenous; settings: rat, read-out: Clp (converted)
# [27] = half-life after po dose of 5.03 mg/kg in rats; type: ADME, organism-based; parameters: dose 5.03 mg/kg, route oral; settings: rat, in vivo
# [28] = test system: Rattus norvegicus; experiment: Mean number of shocks produced by CDPZ in rats at a dose of 12 mg/kg was determined by vogel's punished licking assay; type: functional; summary of the method: as §2
# [29] = Time at which Cmax was reached was determined for the compound after po dose of 5.03 mg/kg in rats; type: ADME, organism-based; parameters: dose 5.03 mg/kg, route oral; settings: rat, in vivo
# Summary of the method: (§6)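 Male Sprague–Dawley rats dosed orally with compound in a solution formulation, n = 3–4 per compound; serum drug concentrations measured over time, lower limit of quantitation 50 ng/mL. Tmax reported as the range of observed values across animals.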
# [30] = Oral bioavailability at a dose of 5.03 mg/kg in rats; type: ADME, organism-based; settings: rat, in vivo
# [31] = Maximum serum concentration was determined for the compound after po dose of 5.03 mg/kg in rats; type: ADME, organism-based; parameters: dose 5.03 mg/kg, route oral; settings: rat
# [32] = Area under curve was determined for the compound after po dose of 5.03 mg/kg in rats; type: ADME, organism-based; parameters: dose 5.03 mg/kg, route oral; settings: rat, in vivo
# [33] = Area under the curve was determined for the compound after iv dose of 4.97 mg/kg in rats; type: ADME, organism-based; parameters: dose 4.97 mg/kg, route intravenous; settings: rat, in vivo
# [34] = Half-life after iv dose of 4.97 mg/kg in rats; type: ADME, organism-based; parameters: dose 4.97 mg/kg, route intravenous; settings: rat, in vivo
# [35] = target: T2, GABA-A receptor; anion channel (Rattus norvegicus); experiment: Inhibition of [35S]TBPS binding to GABA-A Benzodiazepine receptor of rat brain membranes; type: cell membranes; settings: Membrane
# [36] = Area under curve was determined for the compound after po dose of 5.46 mg/kg in rats; type: ADME, organism-based; parameters: dose 5.46 mg/kg, route oral; settings: rat, in vivo
# [37] = Maximum serum concentration after po dose of 5.46 mg/kg in rats; type: ADME, organism-based; parameters: dose 5.46 mg/kg, route oral; settings: rat
# [38] = Half-life after po dose of 5.46 mg/kg in rats; type: ADME, organism-based; parameters: dose 5.46 mg/kg, route oral; settings: rat, in vivo
# [39] = Time at which Cmax was reached was determined for the compound after po dose of 5.46 mg/kg in rats; type: ADME, organism-based; parameters: dose 5.46 mg/kg, route oral; settings: rat, in vivo; summary of the method: as §6
# [40] = target: T2, GABA-A receptor; anion channel (Rattus norvegicus); settings: Membrane
Shift [7],Change in Cl- current [8],Change in Cl- current [9],inhibition [15] [%],Ki [23] [nM],Structure (SMILES),ED50 [1] [mg/kg],ED50 [4] [mg/kg],Mean no. of shocks [5],Mean no. of shocks [12],Mean no. of shocks [13],Mean no. of shocks [16],Control [18] [%],Mean no. of shocks [19],Acute electroshock activity [22],other results
-0.06,1,-0.2,86,4.48,C[C@@H]1CN(C(=O)N2Cc3c(C(=O)OC(C)(C)C)ncn3-c3ccc(Cl)cc32)C[C@H](C)N1C,14.8,7,8.4,18,7,8,36,18,inactive,Change in Cl- current [2]: 1; Clp [3]: 2.71 L/h/kg; Gellar cook activity [6]: 36; AUC [10]: 3.57 µg·h/mL; Mean no. of shocks [11]: 13; Gellar cook activity [14]: 38; Gellar cook activity [17]: 65; half-life [20]: 0.57 h; Gellar cook activity [21]: 22; Gellar cook activity [24]: 56; Gellar cook activity [25]: 53
0.31,0.1,0.5,52,32.4,C[C@@H]1CN(C(=O)N2Cc3c(C(=O)OC(C)(C)C)ncn3-c3ccc(C(F)(F)F)cc32)C[C@H](C)N1,21,> 30,4.9,7.9,4.9,4.6,36,6.4,inactive,clearance [26]: 0.73 L/h/kg; half-life [27]: 2.7 h; Mean no. of shocks [28]: 23; Tmax [29]: 1 h; bioavailability [30]: 84%; Cmax [31]: 1.16 µg/mL; AUC [32]: 6.43 µg·h/mL; AUC [33]: 7.47 µg·h/mL; half-life [34]: 2.4 h
–,–,0.38,–,2.56,CC(C)(C)OC(=O)c1ncn2c1CN(C(=O)N1CCCC1)c1cc(Cl)ccc1-2.CCCC(=O)O,29.7,14,–,–,–,–,105,–,inactive,Shift [35]: 0.53; AUC [36]: 3.68 µg·h/mL; Cmax [37]: 0.33 µg/mL; half-life [38]: 7.6 h; Tmax [39]: 1 h
–,–,0.04,–,–,CC(C)n1c(=O)c2c(-c3noc(C4CC4)n3)ncn2c2ccccc21 [PANADIPLON],1.6,1.7,–,–,–,–,87,–,inactive,Shift [40]: 0.06

# Source: ChEMBL document CHEMBL1132620, “Piperazine imidazo[1,5-a]quinoxaline ureas as high-affinity GABAA ligands of dual functionality” (J Med Chem, 1999)
